Results as given in the array DNA melting data of Ke et al. (doi:10.1101/2024.01.08.574731).

Experiments:
[1] = melting temperature; fluorescence melt of hairpins on a sequencing array, two-state fit, raised by 9.35 °C to match UV melts; conditions: sodium 0.088 M
Outline: (§1)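 Cy3 signals were normalised both to pre-quench Cy3 and to control constructs. They came from library hairpins carrying annealed Cy3 and quencher oligos on a sequenced MiSeq flow cell, imaged in 50 mM Na-HEPES pH 8.0, 25 mM NaCl, in 2.5 °C steps up to 60 °C. Bootstrapped two-state fits gave melting temperature and folding enthalpy, and four replicates were combined by inverse variance. Fitted temperatures were then raised by 9.35 °C to match UV melts.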

[2] = folding enthalpy; higher = less favourable; fluorescence melt of hairpins on a sequencing array, two-state fit; conditions: sodium 0.088 M
Outline: as §1

| Sequence | Tm [1] | folding enthalpy [2] |
| --- | --- | --- |
| GGGTTCGGAAACAAACCC (((((.(....).))))) | 43 °C | -29.8 kcal/mol |
| GGGTTGAAAAACCC (((((....))))) | 55.5 °C | -29.5 kcal/mol |
| GGGTTGACGAAAGTCCCC (((..(((....)))))) | 42.5 °C | -20.6 kcal/mol |
| GGGTTGCGAAAGCATCCC (((.(((....))).))) | 59.1 °C | -34.1 kcal/mol |
| GGGTTGGGAAACCAACTC (.(((((....))))).) | 49.7 °C | -21.9 kcal/mol |
| GGGTTGGGAAACCAGCCC (((.(((....))).))) | 56 °C | -46.6 kcal/mol |
| GGGTTGGGAAACCGATCC ((.(.((....)).).)) | 40.3 °C | -16.3 kcal/mol |
| GGGTTTCCGAAAGGACCC (((..(((....)))))) | 40.6 °C | -19.3 kcal/mol |
| GGGTTTTCGAAAGAACCC (((..(((....)))))) | 43.6 °C | -31.8 kcal/mol |
| GGTAAACCGAAAGGTACC (((..(((....)))))) | 40.1 °C | -20.2 kcal/mol |
| GGTAAACGAAAGTTCACC (((.(((....))).))) | 40.4 °C | -28.6 kcal/mol |
| GGTAAACGAAAGTTGACC (((.(((....))).))) | 49.4 °C | -36.3 kcal/mol |
| GGTAACACGAAAGTGACC (((..(((....)))))) | 37.1 °C | -17.1 kcal/mol |
| GGTAACGAAAGTTAGACC ((((((....)))..))) | 33.6 °C | -13 kcal/mol |
| GGTAACGAAAGTTCGACC ((((((....)))..))) | 28 °C | -16 kcal/mol |
| GGTAACGAAAGTTGCACC ((((((....)))..))) | 35.1 °C | -14.1 kcal/mol |
| GGTAAGACGAAAGTCACC (((..(((....)))))) | 39.3 °C | -16.2 kcal/mol |
| GGTAAGCGAAAGCTAACC (((.(((....))).))) | 50.1 °C | -33.4 kcal/mol |
| GGTAAGCGAAAGCTCACC (((.(((....))).))) | 46.9 °C | -25.5 kcal/mol |
| GGTAAGGAAACTTACC ((((((....)))))) | 50.3 °C | -32.2 kcal/mol |
| GGTAAGGGAAACCTTACC (((((((....))))))) | 57.5 °C | -46.1 kcal/mol |
| GGTAAGGGAAACCTTGCC ((.((((....)))).)) | 48.3 °C | -29.6 kcal/mol |
| GGTAATCCGAAAGGAACC (((..(((....)))))) | 26 °C | -19.7 kcal/mol |

| Sequence | Tm [1] | folding enthalpy [2] |
| --- | --- | --- |
| GGTAATGAAAATTACC ((((((....)))))) | 48.4 °C | -32.4 kcal/mol |
| GGTAATGCGAAAGCAACC (((..(((....)))))) | 31.6 °C | -11.2 kcal/mol |
| GGTACACCGAAAGGTACC (((..(((....)))))) | 41.1 °C | -20.5 kcal/mol |
| GGTACACGAAAGTGACC (((.(((....)))))) | 46.4 °C | -18.4 kcal/mol |
| GGTACAGGAAACTGTATC (.(((((....))))).) | 43.4 °C | -28.6 kcal/mol |
| GGTACCGAAAGGTGCACC ((((((....)))..))) | 40.3 °C | -13.9 kcal/mol |
| GGTACCGAAAGGTGTACC ((((((....)))..))) | 46.6 °C | -22.5 kcal/mol |
| GGTACCGAAAGGTTGACC ((((((....)))..))) | 36 °C | -16.9 kcal/mol |
| GGTACGGCGAAAGCCACC (((..(((....)))))) | 38.1 °C | -10.6 kcal/mol |
| GGTACTCGAAAGAGACC (((.(((....)))))) | 43.1 °C | -23.6 kcal/mol |
| GGTACTGGAAACAATACC ((((.((....)).)))) | 26.7 °C | -12 kcal/mol |
| GGTACTGGAAACAGTGCC ((.((((....)))).)) | 54.9 °C | -41.8 kcal/mol |
| GGTAGCCGAAAGGCCACC (((.(((....))).))) | 52.2 °C | -19.5 kcal/mol |
| GGTAGCGAAAGCTTTACC ((((((....)))..))) | 34.4 °C | -15.7 kcal/mol |
| GGTAGGTCGAAAGACACC (((..(((....)))))) | 35.3 °C | -16.5 kcal/mol |
| GGTAGTCGAAAGACGACC (((.(((....))).))) | 54.2 °C | -44.9 kcal/mol |
| GGTAGTGGAAACACTATC (.(((((....))))).) | 43.5 °C | -23.4 kcal/mol |
| GGTAGTGGAAACGCTACC (((((.(....).))))) | 51.7 °C | -34.9 kcal/mol |
| GGTATACGAAAGTACACC (((.(((....))).))) | 40 °C | -28.7 kcal/mol |
| GGTATAGCGAAAGCTACC (((..(((....)))))) | 39.6 °C | -15.4 kcal/mol |
| GGTATAGGAAACTGTACC ((((.((....)).)))) | 43 °C | -31.3 kcal/mol |
| GGTATCGAAAGATATACC ((((((....)))..))) | 34 °C | -19.7 kcal/mol |
| GGTATCGAAAGATTAACC ((((((....)))..))) | 30.3 °C | -17 kcal/mol |

| Sequence | Tm [1] | folding enthalpy [2] |
| --- | --- | --- |
| GGTATCGAAAGATTTACC ((((((....)))..))) | 28.5 °C | -27.8 kcal/mol |
| GGTATCGGAAACGGTATC (.((.((....)).)).) | 30.9 °C | -26.1 kcal/mol |
| GGTATGGCGAAAGCCACC (((..(((....)))))) | 38.9 °C | -8.56 kcal/mol |
| GGTATGGGAAACCATGCC ((.((((....)))).)) | 51.3 °C | -37.4 kcal/mol |
| GGTATGGGAAACTATGCC ((.((.(....).)).)) | 30.9 °C | -23.7 kcal/mol |
| GGTATTCGAAAGAAAACC (((.(((....))).))) | 39.3 °C | -32.8 kcal/mol |
| GGTATTCGAAAGAAACC (((.(((....)))))) | 31.7 °C | -16.9 kcal/mol |
| GGTATTGCGAAAGCAACC (((..(((....)))))) | 29.4 °C | -10 kcal/mol |
| GGTATTGGAAACAACACC (((.(((....))).))) | 32.2 °C | -31.9 kcal/mol |
| GGTCAAACGAAAGTTACC (((..(((....)))))) | 30.3 °C | -15.1 kcal/mol |
| GGTCAACGAAAGTTTACC (((.(((....))).))) | 42.8 °C | -28.8 kcal/mol |
| GGTCAAGGAAACTTGATC (.(((((....))))).) | 42.1 °C | -34.1 kcal/mol |
| GGTCAAGGAAACTTGGTC (..((((....))))..) | 29.7 °C | -13.9 kcal/mol |
| GGTCACCGAAAGGTACC (((.(((....)))))) | 47.1 °C | -19.7 kcal/mol |
| GGTCACGAAAGTGAAACC ((((((....)))..))) | 41.4 °C | -17.9 kcal/mol |
| GGTCACGAAAGTGAACC ((((((....))).))) | 55.6 °C | -27.2 kcal/mol |
| GGTCACGAAAGTGACACC ((((((....)))..))) | 52 °C | -7.64 kcal/mol |
| GGTCACGAAAGTGCAACC ((((((....)))..))) | 38.6 °C | -15.9 kcal/mol |
| GGTCACGAAAGTGCCACC ((((((....)))..))) | 44.4 °C | -12.9 kcal/mol |
| GGTCACGGAAACGCGACC ((((.((....)).)))) | 54.4 °C | -50.2 kcal/mol |
| GGTCACGGAAACGTGATC (.(((((....))))).) | 53 °C | -30.4 kcal/mol |
| GGTCACTCGAAAGAGACC (((..(((....)))))) | 40.8 °C | -24.1 kcal/mol |
| GGTCAGCGAAAGCTAACC (((.(((....))).))) | 46.7 °C | -25.6 kcal/mol |

| Sequence | Tm [1] | folding enthalpy [2] |
| --- | --- | --- |
| GGTCAGGGAAACCTAACC (((.(((....))).))) | 33.6 °C | -24.6 kcal/mol |
| GGTCCACGAAAGTGAACC (((.(((....))).))) | 51.3 °C | -34.8 kcal/mol |
| GGTCCAGGAAACTAGACC ((((.((....)).)))) | 35.7 °C | -29.7 kcal/mol |
| GGTCCCCGAAAGGGAACC (((.(((....))).))) | 53 °C | -37 kcal/mol |
| GGTCCCGAAAGGGAGACC ((((((....)))..))) | 51.4 °C | -17 kcal/mol |
| GGTCCCGAAAGGGGTACC ((((((....)))..))) | 44.9 °C | -17.2 kcal/mol |
| GGTCCCGAAAGGGTCACC ((((((....)))..))) | 39.4 °C | -12.2 kcal/mol |
| GGTCCCGGAAACGGGGTC (..((((....))))..) | 42.8 °C | -14.4 kcal/mol |
| GGTCCGCGAAAGCGAACC (((.(((....))).))) | 57.5 °C | -28.1 kcal/mol |
| GGTCCGGGAAACCGGGCC ((.((((....)))).)) | 68 °C | -32.5 kcal/mol |
| GGTCCGGGAAACCGGGTC (..((((....))))..) | 47.6 °C | -12.7 kcal/mol |
| GGTCCTGGAAACGGGATC (.(((.(....).))).) | 38.4 °C | -28.5 kcal/mol |
| GGTCGAGCGAAAGCTACC (((..(((....)))))) | 33.3 °C | -11.9 kcal/mol |
| GGTCGATCGAAAGATACC (((..(((....)))))) | 26.2 °C | -6.77 kcal/mol |
| GGTCGCCGAAAGGCTACC (((.(((....))).))) | 54.4 °C | -21.2 kcal/mol |
| GGTCGCGAAAGCGATACC ((((((....)))..))) | 47.7 °C | -11.3 kcal/mol |
| GGTCGCGAAAGCGCAACC ((((((....)))..))) | 42.4 °C | -13.1 kcal/mol |
| GGTCGCGAAAGCGTACC ((((((....))).))) | 62 °C | -21.2 kcal/mol |
| GGTCGCGGAAACGCGGTC (..((((....))))..) | 47.4 °C | -13.2 kcal/mol |
| GGTCGGGGAAACCCAACC (((.(((....))).))) | 44.9 °C | -27 kcal/mol |
| GGTCGGGGAAACCCGGTC (..((((....))))..) | 45.5 °C | -14.8 kcal/mol |
| GGTCTAGGAAACCAGACC (((((.(....).))))) | 45 °C | -35.1 kcal/mol |
